Drawing on the RNAGym collection of RNA variant scans (doi:10.1126/science.aae0568), this text covers yeast fitness for 167 variants.

B1: tRNA (parent)
chain: GUUCCGUUGGCGUAAUGGUAACGCGUCUCCCUCCUAAGGAGAAGACUGCGGGUUCGAGUCCCGUACGGAACG

Fewer inactive variants are shown than the library holds. Where only a bound is given, the exact number is not on record here.

This data set covers variants of B1. As to the kind of experiment: yeast fitness relative to wild type (ratio to wild type); higher = fitter; tRNA-Arg(CCU), competitive growth, 37 C, YPD. In a few lines: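 Genotype frequency changes were the basis for Darwinian fitness relative to wild type. The frequencies came from 100-nucleotide paired-end sequencing of gene amplicons from the start population and each end population of pooled yeast strains with tRNA-Arg(CCU) gene variants at the native locus. Competition ran in YPD at 37°C for 24 hours in six replicates, genotypes needed ≥ 100 starting reads, and estimates < 0.5 were set to 0.5.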
As to C11G A45U, the yeast fitness is 0.666.
Consider C11G A45C, for which the yeast fitness is 0.59.
For C11G G51A C60U the value was 0.79; for C11U A20U U32A G39A A65C, at most 0.5; for C11G C29U G52A, at most 0.5.
For C11G U16C A21U the value was at most 0.5; for C11G A21U U47A G63C, at most 0.5; for C11G C27G U28G, 0.626.
Regarding C11U A14U C27U A40G, the yeast fitness was at most 0.5.
As to C11G G44C C66A, the yeast fitness amounted to 0.614.
For C11G U26C, the yeast fitness is 0.569.
For the variant C11U, the yeast fitness is 1.01.
Turning to C11G U16A C30A A69U, the yeast fitness is at most 0.5.
As for C11U A21G A37U A40G G41A, the yeast fitness is at most 0.5.
Turning to C11U A15U U19G A20G G67C, the yeast fitness was at most 0.5.
For C11G U28A G39A the value was at most 0.5.
In the case of C11U A15C C27A G39C G67U, the yeast fitness was at most 0.5.
With C11G A57U, the yeast fitness is at most 0.5.
Consider C11G A57G, for which the yeast fitness is 0.624.
In the case of C11G C27U A36U A37U G41C A43C C49G C62G, the yeast fitness was found to be 0.604.
For the variant C11G G68C, the yeast fitness amounted to 0.597.
With C11G C27A A36G G38A A65C, the yeast fitness is at most 0.5.
For C11G A45C A65C, the yeast fitness was at most 0.5.
Turning to C11G C27U C33G G52A, the yeast fitness was at most 0.5.
Take C11G U19G: the yeast fitness came to 0.577.
Regarding C11G U28C G39A C60A G67A, the yeast fitness was at most 0.5.
As to C11G A45G C49U C55A A70U, the yeast fitness is at most 0.5.
In the case of C11G U13A U16G U26A C66U, the yeast fitness was at most 0.5.
For C11U A15U the value was 0.757; for C11G C24U U28C C66G, at most 0.5; for C11G A37G G50A, at most 0.5.
For C11U A14G C24G C27U G41A A42C G67C the value was at most 0.5.
For C11G C49U C62U A70U the value was at most 0.5; for C11G A43U G67C, 0.505.
Consider C11U A15C C27G C30U C46A, for which the yeast fitness is at most 0.5.
In the case of C11U A20C G25C C27A A37U, the yeast fitness is at most 0.5.
For C11G C27A C34G, the yeast fitness is at most 0.5.
With C11G A36C G56A, the yeast fitness turned out to be 0.533.
Consider C11G C49U C62U, for which the yeast fitness stood at 0.535.
For C11G C30A U35A, the yeast fitness was at most 0.5.
For C11U A21G U35C the value was 0.538.
On to C11U A14G C46A G51A, for which the yeast fitness was found to be 0.615.
Next, C11G G12A C31G U59G A65G: at most 0.5; C11G A21U G39C G44A U47A: at most 0.5; C11G C27G: at most 0.5.
Next, C11G U16G U35A G41C: at most 0.5; C11G C24A C66G: at most 0.5.
For C11G U32G C33U A37U the value was at most 0.5; for C11G C22A C46G, at most 0.5.
For the variant C11G C24G U54C G67C, the yeast fitness was at most 0.5.
Next, C11G C31A G39A: at most 0.5; C11G C29G U32G G38A U53C: at most 0.5.
For C11G U13G A21G the value was 0.785; for C11U A21G C55G, 0.566; for C11G A20U U28C A37C C49G, 0.611.
Next, C11G C24U A57G G68C: at most 0.5; C11G A36C A57C C66G: at most 0.5; C11U A21C A42C A69C: at most 0.5.
Consider C11G C49U G68U, for which the yeast fitness is at most 0.5.
For C11G G17C U35C C49U C66U the value was at most 0.5; for C11G G44C, 0.639; for C11U A15G A43U, 0.666.
Next, C11G A42C U47A G63C A69C: at most 0.5; C11U A14C A40C G44C C55G: at most 0.5; C11U A14C A15G U26A C34A G63A: at most 0.5.
For C11U A15U C22U G67A, the yeast fitness was at most 0.5.
As to C11G C27U C34U, the yeast fitness is at most 0.5.
For C11U A15U C27G the value was 0.529; for C11G C30G C31G U32A C66U, 0.551; for C11U A14U A40G A42C, at most 0.5.
Consider C11G C34G A36G G48C, for which the yeast fitness was at most 0.5.
Consider C11G U13G A69C, for which the yeast fitness amounted to 0.531.
For C11U A15C A21G C24G U28A C61U, the yeast fitness is at most 0.5.
As to C11G A42C, the yeast fitness is 0.636.
For C11G A42U the value was 0.608.
For C11G A42G the value was 0.649.
Regarding C11G A42U A43C C55A C66A, the yeast fitness is at most 0.5.
For C11G C34A A45G U54A the value was at most 0.5.
Next, C11G A36C A45G A57C C61G: at most 0.5.
Regarding C11G G18C C27A C66U, the yeast fitness turned out to be 0.636.
Next, C11G A43U A45G U47C: at most 0.5; C11G C33G: at most 0.5.
Next, C11U A20C C29A C31U U32C A65C: at most 0.5.
For C11G G56C the value was 0.627; for C11G A21U, 0.536; for C11G C22G C27G C62U, 0.578.
On to C11G C29U C34U, for which the yeast fitness came out at 0.506.
Consider C11U A20C U47G, for which the yeast fitness is at most 0.5.
Next, C11G C24G C27A U28C C33U A65U: at most 0.5; C11G C29U C66A: at most 0.5; C11U A14U C24G G44A C49U G67U: at most 0.5.
Take C11G A36C G41A C66U: the yeast fitness was at most 0.5.
C11G A21G A40G: the yeast fitness is at most 0.5.
C11G U19G A45C: the yeast fitness was at most 0.5.
C11U A20U G39A G63A A70U: the yeast fitness is at most 0.5.
As to C11G C31A A42G A43G G68C, the yeast fitness is at most 0.5.
Next, C11G G23A C34G: at most 0.5; C11G A42G A45U U64C A70C: 0.527.
As for C11U A15C A70U, the yeast fitness was 0.586.
C11G U26A U54C: the yeast fitness was at most 0.5.
Next, C11G U28C: 0.653; C11G G48A A69U: at most 0.5; C11G C29A U54A A57U: at most 0.5.
For C11G C33G A69U the value was at most 0.5.
For C11U A20C C22G A65G A70C, the yeast fitness was at most 0.5.
Next, C11G U47A C61G: at most 0.5.
For C11G G23C G25A the value was 0.977; for C11G C29U A69U, 0.543.
For C11G C22U G68C the value was 0.732; for C11G U16A C29U U53C C62G, at most 0.5; for C11G G25A A36U C60U, at most 0.5.
As for C11G C49G C60A A70U, the yeast fitness was at most 0.5.
For C11G C27U U47A G52C the value was at most 0.5.
With C11G A45U U64C, the yeast fitness is at most 0.5.
Next, C11G C49U G50A C61U: at most 0.5.
For C11G C31G C34U A40C the value was at most 0.5; for C11U A15G G63C C66U, at most 0.5.
Next, C11G C29U A36C A42G: 0.718; C11G G12A C31G A69C: at most 0.5; C11G C46U A65C: 0.561.
On to C11G U19C A45U, for which the yeast fitness was at most 0.5.
Next, C11G U16A C60A: at most 0.5.
For C11G C30U G67C the value was at most 0.5.
For the variant C11U A20U G68A A70C, the yeast fitness is 0.515.
Regarding C11U A14G A37C, the yeast fitness was 0.737.
Next, C11G C30A G52A A65U: at most 0.5; C11G C31A C55U: at most 0.5; C11G C24U U28C: at most 0.5.
Next, C11U A14G C24G: at most 0.5; C11G G39C C61U: at most 0.5; C11U A20G U35A: at most 0.5.
For C11G G58A, the yeast fitness amounted to 0.722.
For the variant C11G G17C A40G, the yeast fitness is at most 0.5.
Next, C11G C62U A65U: 0.525; C11G C55G A57C C66U: at most 0.5; C11G C24G A57G: at most 0.5.
As to C11G A21U C24U U64A A65G G67U, the yeast fitness came to 0.573.
As to C11G C30G C31G U32A C55G G67A, the yeast fitness was found to be 0.696.
For C11U A15U C31A U32A A57G G67A the value was at most 0.5; for C11G U35A G68C, at most 0.5; for C11G A21U C24G G51A G68A, at most 0.5.
C11G A21G G50A U64A: the yeast fitness is at most 0.5.
Next, C11U A15U C34A: 0.588; C11G C29A C31G C46A C60G: 0.614; C11U A15C C27A G39C G63U U64A: at most 0.5.
For C11G U19A A21G C27U G39C, the yeast fitness is at most 0.5.
Next, C11U A20G C22A G23C U28G A43G A57G: at most 0.5; C11G G39C U47C C60A C61G: at most 0.5; C11G G12A C31G: at most 0.5.
C11G C27U C46G: the yeast fitness was at most 0.5.
For C11G C49U the value was 0.631; for C11G C49A, 0.522.
Next, C11G A21G A40G A69U: at most 0.5; C11G A42G U54C A57C: at most 0.5.
Next, C11G C30A A42C C61A: at most 0.5; C11G G12C G23C A40G: at most 0.5.
Turning to C11G C29G C55A U64C, the yeast fitness was at most 0.5.
Next, C11U A14C U54A: at most 0.5; C11G C30G C31G U32A G56A: at most 0.5.
For the variant C11G C22A C31A C61A, the yeast fitness is at most 0.5.
Next, C11G A36C C49A: at most 0.5.
For C11G U26C C61U C62G, the yeast fitness is 0.62.
For C11G A21G C34A the value was at most 0.5; for C11G A43C, 0.63; for C11G U35A, 0.528.
As for C11G G25A C62U, the yeast fitness was at most 0.5.
Next, C11G C30U C31A A40U C49A: at most 0.5.
